Measurements reported in article PMC11303814 (Nature Communications, 2024).
Numbering of substitutions follows the chain as printed.

Tests used:
Test in all cases: TEVC deactivation time
Format in all cases: cell-based
[1] = biological target: T1, rP2X7-R125A/Q143A/I214A (Rattus norvegicus, UniProt Q64663, I214A/Q143A/R125A); settings: after 100 μM ATP or 100 μM BzATP
T1 sequence (Q64663 1-595 R125A/Q143A/I214A): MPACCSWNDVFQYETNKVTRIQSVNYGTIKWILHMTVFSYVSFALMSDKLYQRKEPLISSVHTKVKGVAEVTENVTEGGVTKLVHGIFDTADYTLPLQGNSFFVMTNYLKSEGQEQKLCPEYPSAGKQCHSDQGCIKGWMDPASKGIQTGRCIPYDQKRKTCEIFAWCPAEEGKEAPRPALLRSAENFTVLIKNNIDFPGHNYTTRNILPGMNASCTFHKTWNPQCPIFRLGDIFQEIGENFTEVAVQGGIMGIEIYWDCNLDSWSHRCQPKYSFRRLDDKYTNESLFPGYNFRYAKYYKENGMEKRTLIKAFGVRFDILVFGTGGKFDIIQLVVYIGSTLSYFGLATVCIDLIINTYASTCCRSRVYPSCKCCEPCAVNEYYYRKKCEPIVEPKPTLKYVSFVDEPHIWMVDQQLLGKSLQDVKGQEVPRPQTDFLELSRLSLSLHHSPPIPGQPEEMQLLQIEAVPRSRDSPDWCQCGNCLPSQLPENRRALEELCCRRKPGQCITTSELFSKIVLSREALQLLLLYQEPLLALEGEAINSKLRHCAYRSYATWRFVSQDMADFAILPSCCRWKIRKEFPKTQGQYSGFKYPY
Summary of the method: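 Triple-mutant rP2X7 was expressed ~20 h in Xenopus oocytes (50 nL of 10 ng/µL mRNA) and recorded by TEVC in pH 7.4 HEPES buffer containing flufenamic acid. Deactivation followed 100 µM ATP or 100 µM BzATP. τ is the time to 63% return to baseline after washout, from a one- or two-phase decay fit. Triplicate over first to third applications per oocyte; mean ± SD.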

[2] = biological target: T2, rP2X7-R125A/Q143A (Rattus norvegicus, UniProt Q64663, Q143A/R125A); settings: after 100 μM ATP or 10 μM BzATP
T2 sequence (Q64663 1-595 R125A/Q143A): T1 sequence (Q64663 1-595 R125A/Q143A/I214A) with A214I
Summary of the method: (§1)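 Xenopus oocytes injected with 50 nL of 10 ng/µL mutant rP2X7 mRNA, expressed ~20 h, clamped in pH 7.4 HEPES buffer with 0.1 mM flufenamic acid and EDTA. Currents were evoked by 100 µM ATP or 10 µM BzATP. τ is the time for current to return to 63% of baseline after agonist removal, from a one- or two-phase decay fit. Done in triplicate over first to third applications per oocyte; mean ± SD.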

[3] = biological target: T3, rP2X7-R125A (Rattus norvegicus, UniProt Q64663, R125A); settings: after 100 μM ATP or 10 μM BzATP
T3 sequence (Q64663 1-595 R125A): T1 sequence (Q64663 1-595 R125A/Q143A/I214A) with A143Q, A214I
Summary of the method: as §1

[4] = biological target: T4, rP2X7-R125A/I214A (Rattus norvegicus, UniProt Q64663, I214A/R125A); settings: after 100 μM ATP or 10 μM BzATP
T4 sequence (Q64663 1-595 R125A/I214A): T1 sequence (Q64663 1-595 R125A/Q143A/I214A) with A143Q
Summary of the method: as §1

Molecule	deactivation lifetime τ [1] [s]	deactivation lifetime τ [2] [s]	deactivation lifetime τ [3] [s]	deactivation lifetime τ [4] [s]
BzATP	3.7 ± 0.7	2.5 ± 1.1	18 ± 3.7	23 ± 13
Nc1ncnc2c1ncn2[C@@H]1O[C@H](COP(=O)(O)OP(=O)(O)OP(=O)(O)O)[C@@H](O)[C@H]1O [ATP]	2.4 ± 0.8	1.8 ± 0.1	3.5 ± 0.6	3.7 ± 0.8
